Data on six compounds can be found in ChEMBL document CHEMBL5104200, “Discovery and Biological Characterization of PRMT5:MEP50 Protein-Protein Interaction Inhibitors” (J Med Chem, 2022).

In experiment [1] the target is T1, PRMT5/MEP50 complex (Homo sapiens) (UniProt O14744+Q9BQA1). In words: Inhibition of PRMT5/MEP50 (unknown origin) protein-protein interaction expressed in COS-1 cells at 10 uM incubated for 18 hrs by BiFC screening analysis relative to control. Format: cell-based. The method, boiled down: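 Transfected COS-1 cells (VN-PRMT5, VC-MEP50, NLS-CFP) treated at 10 µM or DMSO six hours after transfection; imaged 24 h after transfection. Per-cell YFP:CFP mean intensity ratio normalized to DMSO gives BiFC efficiency; inhibition = 100% minus efficiency. Single biological replicate screen.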

Experiment [2] relates to LNCaP. Nature of the experiment: Upregulation of PTEN gene expression in human LNCaP cells at 500 nM after 72 hrs by RT-qPCR analysis. Format: functional, cell-based. The method, boiled down:
(§1)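 LNCaP seeded in 6 or 10 cm dishes, attached 24 h, treated 500 nM or DMSO for 72 h. RNA by Trizol, integrity checked on agarose gel. RT-qPCR in technical triplicate, CT normalized to GAPDH; three biological replicates, Student's t-test.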

Experiment [3] concerns LNCaP. Nature of the experiment: Induction of cell death in human LNCaP cells incubated for 72 hrs by MTT assay. Format: functional, cell-based. An outline of the steps:
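LNCaP seeded 7,000 cells/well, attached 24 h, then given an 11-point dilution series plus DMSO control (constant 0.25% DMSO) for 72 h at 37 °C, 5% CO2. MTT at 0.5 mg/mL in complete RPMI for 4 h, then dissolved in DMSO and read at 570 nm. IC50 from regression curve; mean of three biological replicates.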

For experiment [4], the target named is T1, PRMT5/MEP50 complex (Homo sapiens). In words: Inhibition of PRMT5 /MEP50 protein-protein interaction in human LNCaP cells assessed as reduction in H4R3me2 level after 72 hrs by densitometry method. In kind it is cell-based. The conditions noted are these: DDE = dose-dependent effect. An outline of the steps: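 LNCaP treated 72 h; lysed in RIPA with protease inhibitors, protein by Bradford, 20 µg loaded on 15% gel. Blotted with anti-H4R3 and anti-H4R3me2s, IRDye 800CW secondary, infrared imaging. H4R3me2s integrated intensity normalized to H4R3 versus DMSO; three biological replicates, t-test.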

Experiment [5] shares this target. Nature of the experiment: Inhibition of PRMT5 /MEP50 protein-protein interaction in human LNCaP cells assessed as increase in IVL gene expression at 500 nM after 72 hrs by RT-qPCR analysis.
Experiment [6] shares this target. Nature of the experiment: Inhibition of PRMT5/MEP50 protein-protein interaction in human LNCaP cells assessed as reduction in TGF-beta signalling after 72 hrs.
For experiment [7], the system named is LNCaP. Nature of the experiment: Upregulation of RB1 gene expression in human LNCaP cells at 500 nM after 72 hrs by RT-qPCR analysis. In kind it is functional, cell-based. The method, boiled down: as §1
Experiment [8] addresses T1, PRMT5/MEP50 complex (Homo sapiens). In words: Inhibition of PRMT5 /MEP50 protein-protein interaction in human LNCaP cells at 500 nM incubated for 24 hrs by co-immunoprecipitation method. In kind it is cell-based. The method, boiled down:
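LNCaP treated 500 nM or DMSO for 24 h, lysed 1 h at 4 °C in Tris pH 7.4/NaCl/EDTA/Triton buffer with protease inhibitors. 1 mg/mL lysate immunoprecipitated overnight with anti-PRMT5, anti-MEP50 or rabbit IgG on protein A beads. Blots probed for PRMT5 and MEP50; signal normalized to 0.4% input.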

The target is the same in experiment [9]. In words: Inhibition of PRMT5/MEP50 (unknown origin) protein-protein interaction expressed in COS-1 cells at 250 to 500 nM incubated for 18 hrs by BiFC screening analysis relative to control. The conditions noted are these: dose 250-500 nM. In kind it is cell-based. An outline of the steps:
(§2)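 COS-1 seeded 50,000 cells/well, co-transfected with Myc-VN155-PRMT5, HA-VC-MEP50 and FLAG-NLS-CFP. After 24 h transfection, treated 18 h at 0.5 µM or 0.25 µM (separate screens), then imaged (YFP, CFP). Per-cell YFP:CFP ratio normalized to DMSO gives BiFC efficiency; % inhibition = 100% − efficiency. Single biological replicate screens.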

Another experiment relates to A549. Nature of the experiment: Cytotoxicity against human A549 cells after 72 hrs by MTT assay. Format: functional, cell-based. The conditions noted are these: A549, 72 h.
Experiment [10] has as its target T1, PRMT5/MEP50 complex (Homo sapiens). In words: Inhibition of PRMT/MEP50 (unknown origin) protein-protein interaction expressed in COS-1 cells incubated for 18 hrs by BiFC screening analysis. In kind it is cell-based. The conditions noted are these: DDE = dose-dependent effect. An outline of the steps:
as §2

Experiment [11] shares this target. In words: Inhibition of PRMT5/MEP50 (unknown origin) protein-protein interaction expressed in COS-1 cells at 0.25 uM incubated for 18 hrs by BiFC screening analysis relative to control. In kind it is cell-based. The method, boiled down:
as §2

The next experiment deals with COS-1. Nature of the experiment: Induction of cell death in African green monkey COS-1 cells at 10 uM. Format: functional, cell-based. The conditions noted are these: Chlorocebus aethiops.

SMILES strings stand for the structures. The source made the active and inactive calls. The calls are words filed in the database; no cut-off is given here.

Take `c1ccc(-n2cnc3ccccc32)cc1`: the inhibition in [1] turned out to be 24%.
Take `CCCCC(=O)Nc1sc2c(c1C(=O)NC1CCS(=O)(=O)C1)CCC(C(C)(C)C)C2` (stereo not drawn): the inhibition in [1] worked out at 24%.
Take `CCN(CC)c1ccc(/C=C2\S/C(=N/NC(=O)c3ccc(Cl)cc3Cl)NC2=O)cc1`: the inhibition in [1] amounted to 24%.
Take `CCc1noc(C)c1COc1cccc(C(=O)NNC(=O)c2ccc3ccccc3n2)c1`: the outcome with LNCaP [2] and in the experiment on LNCaP [7] was Active. Also, the IC50 in the experiment on LNCaP [3] worked out at 430 nM; in the experiment on A549 it was 447 nM. Further, the Activity result in the experiment on LNCaP [3] (DDE = dose-dependent effect) was “Dde”. Further, the inhibition entry in experiment [4] is “Dde”; in experiment [8] it was 65.4%. Also, the inhibition entry in experiment [5], in experiment [6] and in [9] was “Active” in each case.
As for `Cn1cc(C(=O)NCC2CCN(C(=O)c3nc(-c4ccccc4)n4c3CCCCC4)CC2)cn1`, the inhibition in [1] came to 24%.
As to `Cc1noc(C)c1COc1cccc(C(=O)NNC(=O)c2ccc3ccccc3n2)c1`, the inhibition entry in [10] was “Dde”; in experiment [11], 41%. The IC50 with LNCaP [3] is 1660 nM. Moreover, the result with COS-1 was Active.
